NF-kB expr up = raises NF-kB expression in human neuronal cells; NF-kB reporter expression; active compounds read high; fold change at 12.5 µM; hit rate 1.6% among 190,000; in the data active = fold change above about 3.3
FLuc stim CS = firefly luciferase counter-screen for stimulation assays | activation factor at 10 µM | 200,000 tested, under 10 active | P08659 | ATPlite luciferase biochemical, luminescence, 10 min; 0 = ATP-free wells, 1 = DMSO control;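 active = luciferase activation factor, scaled between plate controls, of at least 2 with compound at 10 µM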
Target sequence (P08659 whole entry, looked up): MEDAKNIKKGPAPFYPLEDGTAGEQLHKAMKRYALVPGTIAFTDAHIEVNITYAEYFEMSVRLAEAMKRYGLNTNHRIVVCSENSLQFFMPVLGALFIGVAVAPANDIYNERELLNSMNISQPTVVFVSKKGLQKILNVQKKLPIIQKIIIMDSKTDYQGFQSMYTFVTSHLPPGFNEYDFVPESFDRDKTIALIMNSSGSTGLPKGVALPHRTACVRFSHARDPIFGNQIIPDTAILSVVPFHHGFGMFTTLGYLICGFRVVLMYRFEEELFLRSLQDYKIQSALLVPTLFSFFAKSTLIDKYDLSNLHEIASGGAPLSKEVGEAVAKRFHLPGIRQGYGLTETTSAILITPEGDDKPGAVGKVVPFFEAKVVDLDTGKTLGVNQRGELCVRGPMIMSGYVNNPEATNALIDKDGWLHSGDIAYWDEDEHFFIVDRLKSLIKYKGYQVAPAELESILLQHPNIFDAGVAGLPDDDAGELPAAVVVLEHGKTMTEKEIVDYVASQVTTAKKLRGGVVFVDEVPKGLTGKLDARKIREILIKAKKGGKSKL
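Assay system: Luciferase/luciferin detection reagent, cell-free biochemical luciferase assay / Also added: ATP substrate / Schedule: 10 min at ambient temperature / Measured by: luminescence measurement of luciferase light output / Benchmarks: low control with PBS replacing ATP, high control enzyme plus ATP without compound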
FLuc inhib CS = Photinus pyralis luciferase inhibition counter-screen | ATPLite firefly luciferase biochemical luminescence, 10 min | inhibition, % at 10 µM | hit rate 1.5% among 200,000;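 active = inhibition above about 50% when tested at 10 µM, limit read from the data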
SDO1 yeast rescue = sdo1-depleted yeast growth rescue; S. cerevisiae sdo1-depleted JHY4D growth rescue, OD600 30 h; active compounds read high; pdr5 snq2 efflux-pump mutant strain; z-score at 10 µM; hit rate 0.21% among 140,000;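 active = z-score above 3 at both the 24 hr and the 30 hr optical density reads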;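 also: z-score against mean and SD of all compound wells on the same plate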
APP 5'UTR act = APP 5'UTR luciferase reporter activation | SH-SY5Y APP 5'UTR luciferase reporter, luminescence; zero percent = DMSO vehicle wells | activation, % at 2 µM | hit rate 1% among 190,000;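 active = activation above a set limit, based on mean plus 3 SD of controls, cut at about 140% in these data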
STAT1 activator = activators of IFN-gamma induced STAT1 signaling; activation (% of control), % at 5.5 µM; NIH 3T3 STAT1-luciferase reporter, luminescence; 100% = IFN-gamma alone, no compound; hit rate 2.6% among 200,000;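 active = activation above the screen-wide mean activation plus 3 SD, cut at about 130% in these data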;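 also: raw ratio to IFN-gamma control signal so 100% means no change and 0% no light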
STAT1 act conf = confirmation of STAT1 signaling activators. shares compounds with STAT1 activator. NIH 3T3 STAT1-luciferase reporter, IFN-gamma potentiation, luminescence; 100% = IFN-gamma EC80 alone, no compound. activation (% of control), % at 5.7 µM. hit rate 97% among 1,200. AID 1262;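 active = activation above a set limit carried over from the earlier primary STAT1 screen, cut at about 140% in these data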;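 also: simple ratio to median IFN-gamma plus DMSO wells so 0% means no light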
NFkB act STAT1ct = counter-screen for STAT1 activators: NF-kappaB activation | shares compounds with STAT1 activator | HEK293T NF-kB luciferase reporter, TNF-alpha stimulated, luminescence; 100% = TNF-alpha with vehicle only | activation (% of control), % at 5.7 µM | hit rate 43% among 1,200;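 active = activation above the mean of solvent-only control wells plus 3 SD, set per campaign, cut at about 130% in these data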;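 also: TNF-alpha given at a submaximal dose yielding about 80% of full reporter signal; values are well signal over median control so 100% means no change and 0% no light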
STAT3 act 2 = activates human STAT3, counter-screen to STAT1 activators; activation (% of control), % at 5.7 µM; U3A cells STAT3-luciferase reporter, IL-6, luminescence; cells lack STAT1; 100 = IL-6 alone, no compound effect; shares compounds with STAT1 activator; hit rate 46% among 1,200;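 active = activation above the solvent-only control well mean plus 3 SD, set per plate batch, cut at about 110% in these data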;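 also: 0% = no luminescence and 100% = median IL-6 plus DMSO wells; higher means more STAT3 reporter activation so hits are non-selective activators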
The depositor's hits bear a star; nt = not tested or not shown. This is a sample that favours compounds with a hit; in the whole collection about 4.3% have one here.

SMILES | NF-kB expr up | FLuc stim CS | FLuc inhib CS | SDO1 yeast rescue | APP 5'UTR act | STAT1 activator | STAT1 act conf | NFkB act STAT1ct | STAT3 act 2
COc1ccc(N/C=C(\C(C)=O)c2ccc(OC)c(OC)c2)cc1OC | 1.04 | 1.1 | -7.6 | nt | -15.0 | 90.6 | nt | nt | nt
O=C(/C=C/c1cccs1)NC(=S)NNC(=O)Cc1cccs1 | 0.71 | 1.1 | -6.4 | -0.53 | 8.6 | 90.8 | nt | nt | nt
Cc1c(C(=O)N2CCc3ccccc32)oc2c1C(=O)CC(C)(C)C2 | 2.76 | 0.9 | 8.4 | -0.92 | 33.5 | 157.1* | 180.2* | 134.4* | 113.2*
COc1cccc(NC(=O)Nc2ccc(C(C)(C)C)cc2)c1 | 4.32* | 0.6 | 40.9 | nt | 119.6 | 150.6* | 177.9* | 129.2 | 110.1
Nc1nonc1C(=O)N/N=C/c1cccc([N+](=O)[O-])c1 | 1.08 | 1 | 3.6 | 0.11 | -2.8 | 112.0 | nt | nt | nt
CCOc1ccccc1NC(C)C(=O)Nc1cc(C(F)(F)F)ccc1N1CCOCC1 (configuration not stated) | 0.78 | 1 | 0.6 | -0.24 | 19.8 | 101.1 | nt | nt | nt
COc1ccc2nc(Nc3ccc4c(c3)OCO4)sc2c1 | 1.97 | 0.9 | 12.7 | -0.07 | 75.5 | 151.9* | 162.1* | 127.8 | 100.1
Cc1nc2ccc(Cl)cc2nc(C)/c1=N\O | 2.3 | 1.1 | -6.1 | 0.01 | 158.2* | 151.9* | 144.1* | 125.8 | 119.7*
Cc1ccc2nc(-c3ccc(NC(=O)CSc4ccccc4)cc3)[nH]c2c1 | 3.47* | 0.9 | 7.3 | -1.28 | 87.6 | 162.8* | 197.5* | 107.5 | 106.6
O=C(NC(c1ccccc1)C(Cl)(Cl)Cl)c1ccccc1 (configuration not stated) | 0.99 | 1.1 | -5.4 | -0.66 | 5.9 | 98.9 | nt | nt | nt
CCN(CC)c1ccc(/C=N/NC(=O)c2ccco2)cc1 | 6.3* | 0.2 | 78.6* | 0.36 | -48.6 | 165.4* | 216.9* | 119.0 | 97.9
Cc1ccc(Nc2nc(-c3ccncc3)cs2)cc1 | 2.9 | 0.6 | 35.1 | nt | 128.8 | 174.6* | 214.6* | 137.0* | 125.9*
Cc1ccnc(NS(=O)(=O)c2ccc(NC(=O)c3ccc(Br)o3)cc2)n1 | 1.23 | 1.1 | -5.3 | nt | 8.4 | 103.8 | nt | nt | nt
COc1ccc(-c2ccn(-c3cccc(F)n3)n2)cc1 | 0.87 | 1 | 2.4 | nt | 138.3* | 153.8* | 177.8* | 132.5 | 122.3*
CCOC(=O)c1c(C)[nH]c(C(=O)OCCOc2ccccc2C)c1C | 3.37* | 0.9 | 6.6 | -0.39 | 117.9 | 158.8* | 182.6* | 125.4 | 122.6*
COCCn1c(C)cc(C(=O)CSc2nc3ccccc3c(=O)n2Cc2ccco2)c1C | 0.85 | 1 | 2.1 | -0.47 | 181.0* | 152.1* | 235.7* | 149.0* | 127.2*
COc1ccc(NC(=O)NC23CC4CC(CC(C4)C2)C3)cc1OC | 1.4 | 1 | -2.4 | -0.39 | 7.0 | 94.6 | nt | nt | nt
Cc1ccc(-n2[nH]c(C)c(/C=N/Nc3ccc([N+](=O)[O-])cc3[N+](=O)[O-])c2=O)cc1 | 0.68 | 0.8 | 21.3 | 0.27 | -6.8 | 100.5 | nt | nt | nt
O=C(NCCc1cn2ccsc2n1)C1CCCCC1 | 1.25 | 1 | -3.4 | -0.5 | -10.1 | 101.2 | nt | nt | nt
Cc1ccc(NC(=O)c2ccccc2OCC(=O)c2ccccc2)cc1 | 1.36 | 1 | 4.8 | -1.26 | 13.8 | 95.5 | nt | nt | nt
COc1ccc2nc3oc(C(=O)N4CCCCC4)cc3cc2c1 | 6.38* | 0.7 | 27.4 | -1.04 | 120.5 | 179.2* | 206.2* | 136.3* | 106.8
Cc1ccc(S(=O)(=O)CC(=O)c2ccccc2)cc1 | 1.67 | 1 | -2.5 | 0.4 | 9.4 | 98.6 | nt | nt | nt
Cc1csc(NC(=O)C2COc3ccccc3O2)n1 (configuration not stated) | 2.76 | 0.5 | 48.2 | 0.5 | 148.8* | 160.1* | 197.9* | 105.1 | 78.4
Brc1ccc(-c2noc(C3CCCCC3)n2)cc1 | 2.05 | 0.9 | 6.8 | nt | 84.6 | 127.8 | nt | nt | nt
COc1ccc(-n2ncc3c(NCC(C)C)ncnc32)cc1 | 6.97* | 0.3 | 70.7* | 0.23 | 195.4* | 166.3* | 259.9* | 117.7 | 97.7
SMILES | NF-kB expr up | FLuc stim CS | FLuc inhib CS | SDO1 yeast rescue | APP 5'UTR act | STAT1 activator | STAT1 act conf | NFkB act STAT1ct | STAT3 act 2
CCCN1C(=O)c2cc(C(=O)NCCc3cccc(C)c3)ccc2C1O (configuration not stated) | 1.29 | 1 | 2.5 | 0.74 | -5.5 | 110.3 | nt | nt | nt
CC(=O)Nc1nc2ccc(Br)cc2s1 | 2.63 | 1 | -2.1 | -0.16 | 32.3 | 173.6* | 205.2* | 141.3* | 112.2*
C=CCNC(=O)NC(=O)CSc1nnc(C(F)(F)F)n1C | 1.41 | 1 | -0.4 | nt | 5.6 | 91.5 | nt | nt | nt
CN(c1ccc(O)cc1)c1nc(-c2ccccc2)cs1 | 6.87* | 0.6 | 41.1 | -1.22 | 242.8* | 186.4* | 237.8* | 113.5 | 120.1*
COCCNC(=O)c1ccc(-n2c(SCc3ccncc3)nc3ccccc3c2=O)cc1 | 1.18 | 1 | -3.8 | nt | 16.3 | 94.3 | nt | nt | nt
O=c1ccc2ccc(Oc3ccc([N+](=O)[O-])cc3[N+](=O)[O-])cc2o1 | 2.15 | 1.1 | -8.5 | -0.28 | 27.1 | 96.3 | nt | nt | nt
Nn1c(SCC(=O)Nc2ccc(F)cc2)nnc1-c1cccnc1 | 1.1 | 1.1 | -6.8 | 0.86 | 17.8 | 91.7 | nt | nt | nt
Cc1c(C(=O)C(=O)NCC2CCCO2)c2ccccc2n1C (configuration not stated) | 1.18 | 1.1 | -7.6 | nt | -13.1 | 108.7 | nt | nt | nt
O=C(O)c1ccc(CSc2nc3ccc(NC(=O)c4ccccc4C(=O)O)cc3s2)cc1 | 1.07 | 0.9 | 6.7 | nt | 9.3 | 98.1 | nt | nt | nt
COC(=O)c1ccc(-c2nc(-c3ccc(Br)o3)no2)cc1 | 2.24 | 0.9 | 8.6 | -1.5 | 4.0 | 108.1 | nt | nt | nt
COC(=O)Cc1ccc2oc(-c3cccnc3)nc2c1 | 1.95 | 0.8 | 19.7 | nt | -2.7 | 128.5 | nt | nt | nt
CN(CC(=O)Nc1cc(S(=O)(=O)N2CCOCC2)ccc1Cl)C1CCS(=O)(=O)C1 (configuration not stated) | 0.89 | 0.7 | 29.8 | nt | 4.0 | 97.0 | nt | nt | nt
O=C(NNC1CC(=O)N(c2ccc(Br)cc2)C1=O)c1ccccn1 (configuration not stated) | 1.14 | 1 | -1.3 | nt | -13.0 | 103.8 | nt | nt | nt
CCOc1cc(CNc2ccc(N3CCCCC3)cc2)cc(Br)c1OCC(=O)NC(C)(C)C | 0.91 | 1 | -2.6 | -1.87 | 9.4 | 89.4 | nt | nt | nt
N/C(=N\OC(=O)COc1ccc(Cl)cc1Cl)c1ccncc1 | 6.23* | 0.8 | 17.4 | nt | 175.4* | 154.6* | 206.4* | 146.4* | 123.7*
c1ccc(-c2noc(-c3ccncc3)n2)nc1 | 2.01 | 0.7 | 28.3 | 0.18 | 103.5 | 123.5 | nt | nt | nt

Source: PubChem BioAssay
